Values after ≈ are worked out from the molar mass of the structure shown. Values joined by “and” are separate entries in the source; they are usually repeats but may differ in a detail not shown here. Equal entries are not always repeated.
Legend:
[1] = test system: Mycobacterium tuberculosis; assay: Antitubercular activity against Mycobacterium tuberculosis H37Rv ATCC 27294 at 6.25 ug/mL by microplate alamar blue assay; type: functional; details: read-out: GI
Outline: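 Primary screen against M. tuberculosis H37Rv (ATCC 27294) at a single concentration of 6.25 µg/mL. Broth microdilution Microplate Alamar Blue Assay in BACTEC 12B medium. Fluorescent compounds were instead run in the BACTEC 460 radiometric system. Percent growth inhibition reported; >95% counted as active. Rifampin used as reference.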

Salmonella typhi = assay: Antimicrobial activity against Salmonella typhosa after 24 hrs by well diffusion method; type: functional, Salmonella enterica subsp. enterica serovar Typhi
Outline: (§1)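 Well diffusion on nutrient agar. 10 mm wells cut with a sterile cork borer. Plates swab-inoculated from a 24 h bacterial subculture in nutrient broth. Compounds dissolved in chloroform and added to wells at 50 and 100 µM. Gentamycin used as standard. % inhibition derived from inhibition zone diameter.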

Escherichia coli = assay: Antimicrobial activity against Escherichia coli after 24 hrs by well diffusion method; type: functional; outline: as §1
[2] = Cytotoxicity against african green monkey Vero C1008 cells at 6.25 to 50 ug/mL by neutral-red uptake assay; type: cell-based; details: chlorocebus sabaeus
Outline: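 Vero C-1008 cells exposed to compounds at 6.25–50 µg/mL. Cytotoxicity read out by neutral red uptake.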

Staphylococcus aureus = assay: Antimicrobial activity against Staphylococcus aureus after 24 hrs by well diffusion method; type: functional; outline: as §1
Pseudomonas aeruginosa = assay: Antimicrobial activity against Pseudomonas aeruginosa after 24 hrs by well diffusion method; type: functional; outline: as §1
[3] = test system: Mycobacterium tuberculosis; assay: Antitubercular activity against Mycobacterium tuberculosis H37Rv ATCC 27294 by microplate alamar blue assay; type: functional
Outline: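 Compounds active in the primary screen were retested at lower concentrations against H37Rv by Microplate Alamar Blue Assay. MIC taken as the lowest concentration giving a 95% reduction in fluorescence relative to controls. Rifampin used as reference.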

| Compound | inhibition of growth at 6.25 µg/mL [1] [%] | inhibition zone (IZ) (Salmonella typhi) [mm] | inhibition zone (IZ) (Escherichia coli) [mm] | Activity [2] | inhibition zone (IZ) (Staphylococcus aureus) [mm] | inhibition zone (IZ) (Pseudomonas aeruginosa) [mm] | MIC [3] | inhibition zone (IZ) (Salmonella typhi; Salmonella enterica subsp. enterica serovar Typhi) [mm] |
| --- | --- | --- | --- | --- | --- | --- | --- | --- |
| Cc1ccc(-n2cc(Cn3c(-c4cccc(F)c4)nc4ccccc43)nn2)c(F)c1 | 96 | 18 | 21 | Non-toxic | 18 | 13 | 3.13 µM and > 6.25 µg/mL | – |
| Fc1ccc(-n2cc(Cn3c(-c4cccc(F)c4)nc4ccccc43)nn2)cc1 | 96 | 19 | 20 | Non-toxic | 26 | 19 | 0.58 µM and > 6.25 µg/mL | – |
| Fc1cccc(-c2nc3ccccc3n2Cc2cn(-c3ccc(C(F)(F)F)cc3)nn2)c1 | – | 18 | 21 | Non-toxic | 18 | 13 | > 6.25 µg/mL | – |
| Fc1cccc(-c2nc3ccccc3n2Cc2cn(-c3ccccc3)nn2)c1 | – | 18 | 17 | Non-toxic | 26 | 28 | > 6.25 µg/mL | – |
| CO[C@H]1/C=C/O[C@@]2(C)Oc3c(C)c(O)c4c(O)c(c(/C=N/N5CCN(C)CC5)c(O)c4c3C2=O)NC(=O)/C(C)=C\C=C\[C@H](C)[C@H](O)[C@@H](C)[C@@H](O)[C@@H](C)[C@H](OC(C)=O)[C@@H]1C [RIFAMPIN] | – | – | – | – | – | – | 0.015 µg/mL (≈ 0.0182 µM) | – |
| Fc1cccc(-c2nc3ccccc3n2Cc2cn(-c3ccc(F)cc3F)nn2)c1 | 96 | 31 | 32 | Non-toxic | 33 | 34 | 0.32 µM and > 6.25 µg/mL | – |
| COc1ccc(-n2cc(Cn3c(-c4cccc(F)c4)nc4ccccc43)nn2)cc1 | 96 | 21 | 18 | Non-toxic | 20 | 26 | 6.25 µM and > 6.25 µg/mL | – |
| GENTAMICIN | – | – | – | – | – | – | – | 30 |
| COc1ccccc1-n1cc(Cn2c(-c3cccc(F)c3)nc3ccccc32)nn1 | – | 23 | 19 | Non-toxic | 21 | 24 | > 6.25 µg/mL | – |
| Cc1ccccc1-n1cc(Cn2c(-c3cccc(F)c3)nc3ccccc32)nn1 | – | 17 | 14 | Non-toxic | 16 | 19 | > 12.5 µg/mL | – |
| Fc1cccc(-c2nc3ccccc3n2Cc2cn(-c3ccc(F)c(F)c3)nn2)c1 | 96 | 29 | 30 | Non-toxic | 32 | 31 | 0.34 µM and > 6.25 µg/mL | – |
| Fc1cccc(-c2nc3ccccc3n2Cc2cn(-c3ccc(F)c(F)c3F)nn2)c1 | – | 30 | 29 | Non-toxic | 31 | 33 | > 6.25 µg/mL | – |
| Cc1ccc(-n2cc(Cn3c(-c4cccc(F)c4)nc4ccccc43)nn2)cc1 | – | 17 | 19 | Non-toxic | 18 | 20 | > 12.5 µg/mL | – |

Source: ChEMBL document CHEMBL1152138, “Clubbed [1,2,3] triazoles by fluorine benzimidazole: a novel approach to H37Rv inhibitors as a potential treatment for tuberculosis” (Bioorg Med Chem Lett, 2008)
